Experimental data: ChEMBL document CHEMBL1154787, “Enaminonitrile in heterocyclic synthesis: synthesis and antimicrobial evaluation of some new pyrazole, isoxazole and pyrimidine derivatives incorporating a benzothiazole moiety” (2009)
≈ marks a conversion by molar mass, not a printed value.

What was measured:
Format in all cases: functional
[1] = tested on: Bacillus subtilis; assay: Antibacterial activity against Bacillus subtilis assessed as zone of inhibition diameter at 1 mg/mL after 24 hrs […]; details: read-out: DIZ
In short: (§1)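 Agar diffusion: 5 mm sterile filter-paper disks loaded with test compound in DMF (1 mg/mL) placed on agar seeded with the bacterium, in triplicate; DMF alone as control; incubated 37 °C for 24 h; mean inhibition-zone diameter recorded in mm.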

[2] = tested on: Bacillus thuringiensis; assay: Antibacterial activity against Bacillus thuringiensis assessed as zone of inhibition diameter at 1 mg/mL after 24 hrs […]; details: read-out: DIZ; in short: as §1
[3] = tested on: Escherichia coli; assay: Antibacterial activity against Escherichia coli assessed as zone of inhibition diameter at 1 mg/mL after 24 hrs […]; details: read-out: DIZ; in short: as §1
[4] = tested on: Pseudomonas aeruginosa; assay: Antibacterial activity against Pseudomonas aeruginosa assessed as zone of inhibition diameter at 1 mg/mL after 24 hrs […]; details: read-out: DIZ; in short: as §1
[5] = tested on: Fusarium oxysporum; assay: Antifungal activity against Fusarium oxysporum assessed as zone of inhibition diameter at 1 mg/mL after 48 hrs […]; details: read-out: DIZ
In short: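 Agar diffusion: 5 mm sterile filter-paper disks loaded with test compound in DMF (1 mg/mL) placed on agar seeded with the fungus, in triplicate; DMF alone as control; incubated at 37 °C for fungal plates; mean inhibition-zone diameter recorded in mm.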

[6] = tested on: Bacillus subtilis; assay: Antibacterial activity against Bacillus subtilis after 24-48 hrs by microdilution susceptibility test
In short: (§2)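 MIC by twofold serial dilution in wells, tested only for compounds giving inhibition zones >10 mm; microbial suspensions at 10⁶ CFU/mL inoculated into wells, incubated at 36 °C for 24–48 h, then MIC read.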

[7] = tested on: Bacillus thuringiensis; assay: Antibacterial activity against Bacillus thuringiensis after 24-48 hrs by microdilution susceptibility test; in short: as §2
[8] = tested on: Escherichia coli; assay: Antibacterial activity against Escherichia coli after 24-48 hrs by microdilution susceptibility test; in short: as §2
[9] = tested on: Pseudomonas aeruginosa; assay: Antibacterial activity against Pseudomonas aeruginosa after 24-48 hrs by microdilution susceptibility test; in short: as §2
[10] = tested on: Botrytis fabae; assay: Antifungal activity against Botrytis fabae after 24-48 hrs by microdilution susceptibility test; in short: as §2
[11] = tested on: Fusarium oxysporum; assay: Antifungal activity against Fusarium oxysporum after 24-48 hrs by microdilution susceptibility test; in short: as §2

Row | SMILES | zone of inhibition at 1000 µg/mL [1] | zone of inhibition at 1000 µg/mL [2] | zone of inhibition at 1000 µg/mL [3] | zone of inhibition at 1000 µg/mL [4] | zone of inhibition at 1000 µg/mL [5] | MIC [6] | MIC [7] | MIC [8] | MIC [9] | MIC [10] | MIC [11]
1 | N#C/C(=C\NN)C(=O)Nc1nc2ccccc2s1 | 13 mm | 19 mm | 25 mm | 25 mm | 19 mm | 100 mg/L (≈ 386 µM) | 50 mg/L (≈ 193 µM) | 25 mg/L (≈ 96.4 µM) | 25 mg/L (≈ 96.4 µM) | 6.25 mg/L (≈ 24.1 µM) | 50 mg/L (≈ 193 µM)
2 | N#C/C(=C/N)C(=O)Nc1nc2ccccc2s1 | 13 mm | 19 mm | 25 mm | 13 mm | 31 mm | 100 mg/L (≈ 409 µM) | 50 mg/L (≈ 205 µM) | 25 mg/L (≈ 102 µM) | 100 mg/L (≈ 409 µM) | 6.25 mg/L (≈ 25.6 µM) | 12.5 mg/L (≈ 51.2 µM)
3 | NC1=Nc2ccccc2NC=C1C(=O)Nc1nc2ccccc2s1 | 37 mm | 31 mm | 25 mm | 37 mm | 25 mm | 6.25 mg/L (≈ 18.6 µM) | 12.5 mg/L (≈ 37.3 µM) | 25 mg/L (≈ 74.5 µM) | 6.25 mg/L (≈ 18.6 µM) | 12.5 mg/L (≈ 37.3 µM) | 25 mg/L (≈ 74.5 µM)
4 | N#C/C(=C\NNc1ccccc1)C(=O)Nc1nc2ccccc2s1 | 13 mm | 19 mm | 31 mm | 25 mm | 31 mm | 100 mg/L (≈ 298 µM) | 50 mg/L (≈ 149 µM) | 12.5 mg/L (≈ 37.3 µM) | 25 mg/L (≈ 74.5 µM) | 6.25 mg/L (≈ 18.6 µM) | 12.5 mg/L (≈ 37.3 µM)
5 | N=c1c(C(=O)Nc2nc3ccccc3s2)cnc2sccn12 | 31 mm | 25 mm | 25 mm | 37 mm | 25 mm | 12.5 mg/L (≈ 38.2 µM) | 25 mg/L (≈ 76.4 µM) | 25 mg/L (≈ 76.4 µM) | 6.25 mg/L (≈ 19.1 µM) | 12.5 mg/L (≈ 38.2 µM) | 25 mg/L (≈ 76.4 µM)
6 | N#Cc1cncn(-c2nc3ccccc3s2)c1=O | 31 mm | 19 mm | 19 mm | 19 mm | 19 mm | 12.5 mg/L (≈ 49.2 µM) | 50 mg/L (≈ 197 µM) | 50 mg/L (≈ 197 µM) | 50 mg/L (≈ 197 µM) | 12.5 mg/L (≈ 49.2 µM) | 50 mg/L (≈ 197 µM)
7 | Nc1ncc(C(=O)Nc2nc3ccccc3s2)c(N)n1 | 31 mm | 25 mm | 25 mm | 19 mm | 37 mm | 12.5 mg/L (≈ 43.7 µM) | 25 mg/L (≈ 87.3 µM) | 25 mg/L (≈ 87.3 µM) | 50 mg/L (≈ 175 µM) | 3.12 mg/L (≈ 10.9 µM) | 6.25 mg/L (≈ 21.8 µM)
8 | CN[C@@H]1[C@H](O[C@H]2[C@H](O[C@H]3[C@H](O)[C@@H](O)[C@H](N=C(N)N)[C@@H](O)[C@@H]3N=C(N)N)O[C@@H](C)[C@]2(O)C=O)O[C@@H](CO)[C@H](O)[C@H]1O [STREPTOMYCIN] | 43 mm | 37 mm | 37 mm | 37 mm | – | 3.12 mg/L (≈ 5.37 µM) | 6.25 mg/L (≈ 10.7 µM) | 6.25 mg/L (≈ 10.7 µM) | 6.25 mg/L (≈ 10.7 µM) | – | –
9 | Nc1oncc1C(=O)Nc1nc2ccccc2s1 | 19 mm | 25 mm | 19 mm | 19 mm | 25 mm | 50 mg/L (≈ 192 µM) | 25 mg/L (≈ 96.1 µM) | 50 mg/L (≈ 192 µM) | 50 mg/L (≈ 192 µM) | 6.25 mg/L (≈ 24 µM) | 25 mg/L (≈ 96.1 µM)
10 | O=C(N[C@H](CO)[C@H](O)c1ccc([N+](=O)[O-])cc1)C(Cl)Cl [CHLORAMPHENICOL] | 37 mm | 37 mm | 37 mm | 37 mm | – | 6.25 mg/L (≈ 19.3 µM) | 6.25 mg/L (≈ 19.3 µM) | 6.25 mg/L (≈ 19.3 µM) | 6.25 mg/L (≈ 19.3 µM) | – | –
11 | N=c1c(C(=O)Nc2nc3ccccc3s2)cnc2ccccn12 | 37 mm | 31 mm | 31 mm | 19 mm | 25 mm | 6.25 mg/L (≈ 19.4 µM) | 12.5 mg/L (≈ 38.9 µM) | 12.5 mg/L (≈ 38.9 µM) | 50 mg/L (≈ 156 µM) | 6.25 mg/L (≈ 19.4 µM) | 25 mg/L (≈ 77.8 µM)
12 | Nc1[nH]ncc1C(=O)Nc1nc2ccccc2s1 | 31 mm | 19 mm | 31 mm | 31 mm | 37 mm | 12.5 mg/L (≈ 48.2 µM) | 50 mg/L (≈ 193 µM) | 12.5 mg/L (≈ 48.2 µM) | 12.5 mg/L (≈ 48.2 µM) | 3.12 mg/L (≈ 12.1 µM) | 6.25 mg/L (≈ 24.1 µM)
13 | OC(Cn1cncn1)(Cn1cncn1)c1ccc(F)cc1F [FLUCONAZOLE] | – | – | – | – | 43 mm | – | – | – | – | 3.12 mg/L (≈ 10.2 µM) | 3.12 mg/L (≈ 10.2 µM)
14 | Nc1c(C(=O)Nc2nc3ccccc3s2)cnc2nnnn12 | 43 mm | 31 mm | 19 mm | 19 mm | 37 mm | 3.12 mg/L (≈ 10 µM) | 12.5 mg/L (≈ 40 µM) | 50 mg/L (≈ 160 µM) | 50 mg/L (≈ 160 µM) | 3.12 mg/L (≈ 10 µM) | 6.25 mg/L (≈ 20 µM)
15 | CN(C)/C=C(\C#N)C(=O)Nc1nc2ccccc2s1 | 13 mm | 25 mm | 13 mm | 19 mm | 25 mm | 100 mg/L (≈ 367 µM) | 25 mg/L (≈ 91.8 µM) | 100 mg/L (≈ 367 µM) | 50 mg/L (≈ 184 µM) | 25 mg/L (≈ 91.8 µM) | 25 mg/L (≈ 91.8 µM)
16 | Nc1c(C(=O)Nc2nc3ccccc3s2)cnn1-c1ccccc1 | 31 mm | 19 mm | 19 mm | 19 mm | 19 mm | 12.5 mg/L (≈ 37.3 µM) | 50 mg/L (≈ 149 µM) | 50 mg/L (≈ 149 µM) | 50 mg/L (≈ 149 µM) | 12.5 mg/L (≈ 37.3 µM) | 50 mg/L (≈ 149 µM)
